Results as given in paper PMC5946624 (Dose-Response, 2018).
Like-named read-outs stand apart in the source and are kept apart here. Marks after values point to notes of the source that are not given here.

Key:
CYP2E1 [1] = target: T1, CYP2E1 (Homo sapiens, UniProt P05181); experiment: CYP2E1 baculosome pNP hydroxylation; type: biochemical; conditions: for Effect on pNC formation: earlier time (10 minutes)
Target sequence in this assay (P05181 whole entry): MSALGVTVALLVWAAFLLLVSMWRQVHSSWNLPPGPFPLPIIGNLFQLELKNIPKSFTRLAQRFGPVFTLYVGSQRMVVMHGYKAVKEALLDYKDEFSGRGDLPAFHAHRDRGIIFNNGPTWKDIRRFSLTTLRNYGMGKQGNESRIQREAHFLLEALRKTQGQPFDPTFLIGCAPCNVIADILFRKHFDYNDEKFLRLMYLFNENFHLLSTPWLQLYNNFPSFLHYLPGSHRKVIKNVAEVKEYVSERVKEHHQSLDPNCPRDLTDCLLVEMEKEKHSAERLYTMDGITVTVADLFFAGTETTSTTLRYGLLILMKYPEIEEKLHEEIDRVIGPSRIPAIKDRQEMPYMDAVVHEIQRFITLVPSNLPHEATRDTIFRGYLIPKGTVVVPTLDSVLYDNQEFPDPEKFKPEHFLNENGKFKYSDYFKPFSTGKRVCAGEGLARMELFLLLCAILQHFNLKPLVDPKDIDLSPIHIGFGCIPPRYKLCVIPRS

CYP2E1 [2] = conditions: enzyme taken at 0.1 µmol/L; cited from earlier work
CYP2E1 [3] = target: T1, CYP2E1; experiment: Simulation of hydroxylating activities of CYP2E1 with DROS; type: biochemical; conditions: after 10 minutes; for Concentration of hydroxylated product, Control, Cyt b 5 + pNP: Cyt b5, without CYP2E1; for Concentration of hydroxylated product, CYP2E1, pNP: pNP 25 µmol/L, with CYP2E1; for Concentration of hydroxylated product, CYP2E1, Cyt b 5 + pNP: with CYP2E1 and Cyt b5; for Concentration of hydroxylated product, Control, pNP: without CYP2E1
In short: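 Reconstituted hydroxylation with diffusible oxygen species used initial pNP 25 µmol/L, DLPC 20 µmol/L and CYP2E1 100 nmol/L (omitted in controls). When present: NADPH 200 µmol/L, CPR 200 nmol/L, Cyt b5 200 nmol/L, H2O2 32 µmol/L, or KO2 ≤16 µmol/L. KO2 was added from a DMSO/15-crown ether substock, giving ~1% DMSO/crown ether in the reaction. Hydroxylated product (nmol/L) was measured after 10 min.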
Target sequence in this assay (P05181 whole entry): as above
Target sequence in this assay (P16435 2-677 partner): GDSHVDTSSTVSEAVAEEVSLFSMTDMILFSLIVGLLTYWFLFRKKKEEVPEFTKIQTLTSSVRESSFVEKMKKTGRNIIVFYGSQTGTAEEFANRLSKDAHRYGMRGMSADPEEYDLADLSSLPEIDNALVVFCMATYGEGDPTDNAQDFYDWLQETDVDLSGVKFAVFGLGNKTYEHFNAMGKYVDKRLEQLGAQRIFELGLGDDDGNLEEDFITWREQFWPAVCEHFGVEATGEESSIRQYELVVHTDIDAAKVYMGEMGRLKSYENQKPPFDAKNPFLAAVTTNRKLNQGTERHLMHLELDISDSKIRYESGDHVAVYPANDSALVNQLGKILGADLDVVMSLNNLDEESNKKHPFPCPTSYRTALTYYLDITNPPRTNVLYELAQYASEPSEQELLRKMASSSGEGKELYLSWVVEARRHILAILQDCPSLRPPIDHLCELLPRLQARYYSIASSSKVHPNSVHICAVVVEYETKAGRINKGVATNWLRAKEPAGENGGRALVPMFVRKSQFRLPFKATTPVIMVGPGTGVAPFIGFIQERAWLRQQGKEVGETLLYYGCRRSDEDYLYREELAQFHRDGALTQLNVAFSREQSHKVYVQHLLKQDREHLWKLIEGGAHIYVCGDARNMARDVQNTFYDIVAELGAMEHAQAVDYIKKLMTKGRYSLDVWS
Target sequence in this assay (P00167 2-134 partner): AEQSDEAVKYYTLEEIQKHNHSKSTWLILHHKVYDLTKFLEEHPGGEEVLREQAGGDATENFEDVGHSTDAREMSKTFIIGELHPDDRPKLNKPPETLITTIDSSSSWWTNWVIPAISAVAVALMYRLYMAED

Escherichia coli DH5α [4] = experiment: Growth of E coli DH5α transformed with pBTR1; type: cell-based; conditions: 4 hours, control = 100
CYP2E1 [5] = target: T1, CYP2E1; experiment: Extended CYP2E1-pNP inhibition profiling; type: biochemical; conditions: additive up to 50 µmol/L
Target sequence in this assay (P05181 whole entry): as the sequence (P05181 whole entry) above
Target sequence in this assay (P16435 2-677 partner): as the sequence (P16435 2-677 partner) above
Target sequence in this assay (P00167 2-134 partner): as the sequence (P00167 2-134 partner) above

E coli DH5α = experiment: Growth; type: cell-based, Escherichia coli
B megaterium MTCC 428 = experiment: Growth; type: cell-based, Bacillus megaterium
Escherichia coli DH5α [6] = conditions: 6 hours, control = 100

For `CCc1oc2ccccc2c1C(=O)c1ccc(O)cc1` [Bzr, benzarone], the Ki (CYP2E1 [1]; Ki Competitive, Cheng-Prusoff from IC50, KM 14 µmol/L) was 8.7 µM, the Ki (CYP2E1 [1]; Ki Noncompetitive, calculated from IC50 (website)) was 71 µM and the “Ki Uncompetitive” value (CYP2E1 [1]; calculated from IC50 (website)) was 62.3 µM. For the same molecule, the “Inhibition at 10 nmol/L compared to 1 µmol/L” value (CYP2E1 [1]; initial sampling time) was “greater extent of inhibition”.

For `c1ccc2[nH]ncc2c1` [indazole], the Kd (CYP2E1 [2]) is listed as 0.005 µM.

For `OO` [H2O2], the “Concentration of hydroxylated product, Control, Cyt b 5 + pNP” value (CYP2E1 [3]) was “Nil”, the “Concentration of hydroxylated product, CYP2E1, pNP” value (CYP2E1 [3]) was <10 nmol/L and the “Concentration of hydroxylated product, CYP2E1, Cyt b 5 + pNP” value (CYP2E1 [3]) was “∼74 nmol/L”. The “Concentration of hydroxylated product, Control, pNP” value (CYP2E1 [3]) was “Nil”.

With `Nc1nc[nH]n1` [Amitrol, amitrol] the Relative growth density (Escherichia coli DH5α [4]; amitrol 10^−3 M, + IPTG) was 60 (9), the Relative growth density (Escherichia coli DH5α [4]; amitrol 10^−3 M, − IPTG) was 94 (4) and the Relative growth density (Escherichia coli DH5α [4]; amitrol 10^−6 M, + IPTG) was 70 (6). The Relative growth density (Escherichia coli DH5α [4]; amitrol 10^−6 M, − IPTG) was 103 (10), the Relative growth density (Escherichia coli DH5α [4]; amitrol 10^−9 M, + IPTG) was 63 (5) and the Relative growth density (Escherichia coli DH5α [4]; amitrol 10^−9 M, − IPTG) was 103 (3). For the same molecule, the Relative growth density (Escherichia coli DH5α [4]; amitrol 10^−12 M, + IPTG) was 51 (4) and the Relative growth density (Escherichia coli DH5α [4]; amitrol 10^−12 M, − IPTG) was 50 (2).

For `CCc1oc2ccccc2c1C(=O)c1ccc(OC)cc1` [MeOBzr, methoxybenzarone], the “Ki Uncompetitive” value (CYP2E1 [1]; calculated from IC50 (website)) was 100.9 µM, the Ki (CYP2E1 [1]; read-out: Ki Competitive, Cheng-Prusoff from IC50, KM 14 µmol/L) was 14.1 µM and the Ki (CYP2E1 [1]; read-out: Ki Noncompetitive, calculated from IC50 (website)) was 115 µM.

With `O=[N+]([O-])c1ccc(O)cc1` [pNP, para-nitrophenol] the Km (CYP2E1 [1]; read-out: 2E1-pNP KM, substrate constant used for Cheng-Prusoff) was 14 µM.

With `[O]O` [O2 ^˙−] the “Concentration of hydroxylated product, Control, Cyt b 5 + pNP” value (CYP2E1 [3]) was “∼70^b nmol/L”, the “Concentration of hydroxylated product, CYP2E1, pNP” value (CYP2E1 [3]) was “∼104^b nmol/L” and the “Concentration of hydroxylated product, CYP2E1, Cyt b 5 + pNP” value (CYP2E1 [3]) was “∼499^b nmol/L”. The “Concentration of hydroxylated product, Control, pNP” value (CYP2E1 [3]) was “∼88^b nmol/L”.

With `N[C@@H](Cc1cc(I)c(O)c(I)c1)C(=O)O` [DIT, diiodotyrosine] the “Effect on pNC formation” value (CYP2E1 [1]; 10 nmol/L additive) was “enhanced reactions” and the “Effect on pNC formation” value (CYP2E1 [1]; high/higher additive concentrations) was “inhibited pNC formation”.

With `Cn1c(=O)[nH]c(=O)c2[nH]cnc21` [3-Methylxanthine (MetXan), 3-Methylxanthine] the “Effect on pNP reactions” value (CYP2E1 [5]) was “did not significantly perturb/inhibit”.

With `[N-]=[N+]=[N-]` [Azide, azide] the Effect on growth (E coli DH5α; azide at mmol/L ranges, compared with B megaterium) was “much less harsh”, the Effect on growth (E coli DH5α; nmol/L concentration of azide) was “inhibitory” and the Effect on growth (E coli DH5α; µmol/L concentration of azide) was “no inhibition whatsoever”. For the same molecule, the Effect on growth (B megaterium MTCC 428; azide 10^−6 to 10^−12 M) was “did not impact”, the Effect on growth (B megaterium MTCC 428; azide at mmol/L ranges) was “very effective in curbing the growth” and the Relative growth density (Escherichia coli DH5α [6]; azide 10^−3 M, + IPTG) was 24 (3). The Relative growth density (Escherichia coli DH5α [6]; azide 10^−3 M, − IPTG) was 12 (5), the Relative growth density (Escherichia coli DH5α [6]; azide 10^−6 M, + IPTG) was 79 (5) and the Relative growth density (Escherichia coli DH5α [6]; azide 10^−6 M, − IPTG) was 97 (7). The Relative growth density (Escherichia coli DH5α [6]; azide 10^−9 M, + IPTG) was 29 (6), the Relative growth density (Escherichia coli DH5α [6]; azide 10^−9 M, − IPTG) was 41 (6) and the Relative growth density (Escherichia coli DH5α [6]; azide 10^−12 M, + IPTG) was 32 (3). The Relative growth density (Escherichia coli DH5α [6]; azide 10^−12 M, − IPTG) was 107 (8).
